According to ChEMBL document CHEMBL4251758, “Small Molecule Inhibition of MicroRNA miR-21 Rescues Chemosensitivity of Renal-Cell Carcinoma to Topotecan” (J Med Chem, 2018):
Active and inactive are the calls of the source. The calls are words filed in the database; no cut-off is given here.

What was measured:
A498 [1] = experiment: Decrease in mature miR-21 expression levels in human A498 cells at 10 uM after 48 hrs by qRT-PCR analysis; format: functional, cell-based
NIH3T3 = experiment: Cytotoxicity against mouse NIH/3T3 cells up to 100 uM after 72 hrs by XTT assay; format: cell-based; conditions: nih3t3, 72 h
Method in brief: (§1)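 Cells seeded at 500 per well, incubated overnight, then exposed to increasing compound concentrations (0.1% DMSO final, DMSO control) in triplicate for 72 h. Activated XTT added; absorbance read at 450 nm with 630 nm background at start and after 4 h at 37 °C, 5% CO2. Change normalized to DMSO as % viability; IC50 from variable-slope sigmoidal fit; three independent measurements.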

[2] = Inhibition of miR-125b RNA (unknown origin) transfected in human PC3 cells at 10 uM after 48 hrs by Bright-Glo luciferase reporter gene assay; format: cell-based
HeLa = experiment: Effect on mature miR-21 expression levels in human HeLa cells at 10 uM after 48 hrs by qRT-PCR analysis; format: functional, cell-based
Method in brief: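 HeLa cells, 150,000 per well, grown overnight and exposed to 10 μM compound or DMSO (1% final) for 48 h at 37 °C. RNA was isolated and 100 ng reverse-transcribed with miR-21 or RNU19 TaqMan RT primers. TaqMan qPCR run for 40 cycles. Triplicate Ct values converted to levels relative to DMSO by the 2−ΔΔCt method.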

A498 [3] = experiment: Inhibition of colony formation of human A498 cells up to 10 uM after 2 weeks by crystal violet staining-based microscopic analysis; format: functional, cell-based
Method in brief: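 A498 cells, 10,000 per well, seeded in 0.45% low-melt agarose in DMEM over a 0.7% agarose base layer, containing increasing compound concentrations or DMSO (0.1% final), in triplicate. For combinations, the inhibitor was held at 10 μM. After 2 weeks, colonies were stained with 0.1% crystal violet and imaged by z-stack microscopy. Colony counts were normalized to DMSO; IC50 from sigmoidal fit.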

A549 = experiment: Decrease in mature miR-21 expression levels in human A549 cells at 10 uM after 48 hrs by qRT-PCR analysis; format: functional, cell-based
microRNA 21 [4] = experiment: Inhibition of miR-21 RNA in human A498 cells assessed as increase in PDCD4 expression at 10 uM after 48 hrs by Western blot analysis relative to control; format: cell-based
Method in brief: (§2)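 A498 cells, 250,000 per well, treated with 10 μM compound or DMSO (0.1%) for 48 h and lysed in RIPA buffer. Lysates were run on 10% SDS-PAGE, transferred to PVDF, and probed with rabbit anti-PTEN, anti-PDCD4 and anti-GAPDH, then HRP secondary. Chemiluminescence densitometry was normalized to GAPDH, then to DMSO.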

A 172 = experiment: Cytotoxicity against human A172 cells after 72 hrs by XTT assay; format: functional, cell-based; conditions: A 172, 72 h; method in brief: as §1
microRNA 21 [5] = experiment: Inhibition of miR-21 RNA in human A498 cells assessed as increase in PTEN expression at 10 uM after 48 hrs by Western blot analysis relative to control; format: cell-based; method in brief: as §2
[6] = Stabilization of pre-miR-21 RNA (unknown origin) assessed as increase in melting temperature at 10 uM by UV-spectrophotometric analysis
Method in brief: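 Melting-curve analysis of precursor miR-21 RNA run with test compound, with DMSO as the reference condition and tobramycin (10 μM) as a positive control for RNA binding and stabilisation. Read-out is the shift in melting temperature of pre-miR-21 relative to the DMSO sample.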

SMILES: C#CCOc1ccc(-c2noc(-c3nnn(-c4cccc(/C(C)=N/O)c4)c3N)n2)cc1
- Activity (A498 [1]): inactive
- Activity (NIH3T3): Non-Toxic
- inhibition [2]: inactive
- Activity (HeLa): inactive
- inhibition (A498 [3]): inactive
- Activity (A549): inactive
- fold change (FC) (microRNA 21 [4]): 9.5
- IC50 (A 172): 4.6 µM
- fold change (FC) (microRNA 21 [5]): 1.5
- Activity [6]: inactive
